Tests used:
[1] = folding enthalpy; higher = less favourable; fluorescence melt of hairpins on a sequencing array, two-state fit; conditions: sodium 0.088 M
Summary of the method: (§1)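 To match UV melts, fitted temperatures were raised by 9.35 °C. These fits were bootstrapped two-state models that gave melting temperature and folding enthalpy, combined by inverse variance over four replicates. The input was normalised Cy3 fluorescence of library hairpins with annealed Cy3 and quencher oligos on a sequenced MiSeq flow cell, imaged in 50 mM Na-HEPES pH 8.0, 25 mM NaCl in 2.5 °C steps up to 60 °C.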

[2] = melting temperature; fluorescence melt of hairpins on a sequencing array, two-state fit, raised by 9.35 °C to match UV melts; conditions: sodium 0.088 M
Summary of the method: as §1

| Sequence | folding enthalpy [1] [kcal/mol] | Tm [2] [°C] |
| --- | --- | --- |
| GACAACGAAAGTTGTGTC ((((((....)))..))) | -14.7 | 50.6 |
| GATAGGGGAAACCTTATC ((((.((....)).)))) | -25.5 | 33.6 |
| GTTAGTGAAAACTAAC ((((((....)))))) | -33.4 | 49.3 |
| GTTAGAGGAAACTCTGAC ((.((((....)))).)) | -31.4 | 37.1 |
| GTGCGGGGAAACCCGTAC ((.((((....)))).)) | -27.4 | 59.1 |
| GATCCAGAACTGGATC ((((((....)))))) | -37.6 | 56.4 |
| GGGGAGACGAAAGTCCCC (((..(((....)))))) | -29.6 | 58.1 |
| GCCTACGAAAGTAGGGGC ((((((....)))..))) | -14.4 | 61.3 |
| GGGACCCGAAAGGGCCC (((.(((....)))))) | -19 | 66 |
| GAGACTGGAAACAGTCCC (.(((((....))))).) | -11 | 44.9 |
| GCCATGCGAAAGCATCGC ((.((((....)))).)) | -18.1 | 49.5 |
| GGTGACGAAAGTCAACC ((((((....))).))) | -19.6 | 56.1 |
| GCCTGCACGAAAGTGGGC (((..(((....)))))) | -20.3 | 47.3 |
| GACGGCGGAAACGCTGTC (((.(((....))).))) | -37.5 | 64.7 |
| GTAGGCGAAAGCCCTTAC ((((((....)))..))) | -9.27 | 37.9 |
| ATGACGAAAGTCAT (((((....))))) | -19.1 | 56.8 |
| GGTATCGAAAGATGAACC ((((((....)))..))) | -15.4 | 27.9 |
| GGTCTCGAAAGAGATACC ((((((....)))..))) | -15.2 | 38.7 |
| GCGGTTATCCGC ((((....)))) | -30 | 59 |
| GCGTTCGGAAACAAACGC (((((.(....).))))) | -34.6 | 47.9 |
| GCGCCGCGAAAGCAGAGC ((.(.((....)).).)) | -27.8 | 66.7 |
| GCGCAGCGAAAGCAACGC (((..((....))..))) | -10.2 | 49.6 |
| CAACGGAAACGTTG (((((....))))) | -25.9 | 52.6 |

| Sequence | folding enthalpy [1] [kcal/mol] | Tm [2] [°C] |
| --- | --- | --- |
| CGTTCGGAAACGAAACG ((((((....))).))) | -27.8 | 45.8 |
| GCCCAGCGAAAGCGCGGC (((..((....))..))) | -22.1 | 61.9 |
| GTTTCGCGAAAGCGAAC (((.(((....)))))) | -10.4 | 53.9 |
| GCGGTTGCCGC ((((...)))) | -21.2 | 56.6 |
| GATCCGCCTCCGGATC ((((((....)))))) | -34.5 | 56.1 |
| GGCCGAGGAAACCCGACC ((.((.(....).)).)) | -24.9 | 34 |
| GACTACGAAAGTATTGTC ((((((....)))..))) | -15.2 | 29.6 |
| GGTGTTGAAAAACACC ((((((....)))))) | -37 | 57.9 |
| GATCACCTAGTGATC ((((((...)))))) | -34.8 | 58.2 |
| GCATTGCGAAAGCTATGC ((((.((....)).)))) | -38.9 | 62.5 |
| GCCGGTGGAAACACTGGC (((.(((....))).))) | -41.5 | 60 |
| GCGGACGGAAACATCCGC (((((.(....).))))) | -39.2 | 52.9 |
| GGACCACGAAAGTGCTCC (((.(((....))).))) | -25.9 | 41.5 |
| GTCTCCGAAAGGACGAC ((((((....))).))) | -27.5 | 46.7 |
| GCTCAGCGAAAGCTCAGC (((.(((....))).))) | -15 | 44.7 |
| GCGATTGGAAACAATCAC (.(((((....))))).) | -19.7 | 40 |
| GTGCACGAAAGTGGTCAC ((((((....)))..))) | -15.9 | 40.2 |
| GAGAGGGGAAACCCCCTC (((.(((....))).))) | -14.9 | 47.9 |
| GAACGCGAAAGCGATTTC ((((((....)))..))) | -9.14 | 32.3 |
| GGTCGCGAAAGCGGTACC ((((((....)))..))) | -14.5 | 46.5 |
| GTATCGCGAAAGCGTAC (((.(((....)))))) | -12.1 | 44.5 |
| ACAATGAAAATTGT (((((....))))) | -11.1 | 34.8 |
| GATCCCCCTTGGGATC ((((((....)))))) | -39.8 | 57.7 |

| Sequence | folding enthalpy [1] [kcal/mol] | Tm [2] [°C] |
| --- | --- | --- |
| GATAAGGCGAAAGCCATC (((..(((....)))))) | -9.19 | 29.6 |
| GGACGAGGAAACTCGTCC (((((((....))))))) | -44.4 | 68.8 |
| GACCTGACGAAAGTCGTC (((..(((....)))))) | -9.44 | 35.9 |
| GGCTACGAAAGTACGGCC ((((((....)))..))) | -23.9 | 46.5 |
| CTTCCGAAAGGAAG (((((....))))) | -21.3 | 55.8 |
| GCAAGCGAAAGCTCGTGC ((((((....)))..))) | -15.1 | 37.4 |
| GTAAGAGGAAACTCTTGC (.(((((....))))).) | -25 | 38.7 |
| GGTCTGCGAAAGCATACC (((.(((....))).))) | -22.1 | 49.4 |
| GCCAGACGAAAGTCAGGC (((.(((....))).))) | -32.6 | 64.8 |
| GAAAATGGAAACATTTTC (((((((....))))))) | -44.6 | 51 |
| GGTACTGAAAAGTACC ((((((....)))))) | -39.5 | 57.4 |
| GTAGAAGGAAACTTCTGC (.(((((....))))).) | -23.1 | 39 |
| GCGACGCGAAAGCGATGC ((..(((....)))..)) | -24.1 | 61.8 |
| GATCTTGATTAAGATC ((((((....)))))) | -26.6 | 41.8 |
| GCGCAGCGAAAGCTTGGC ((..(((....)))..)) | -6.35 | 38.5 |
| GTCATGGGAAACCATGAC (((((((....))))))) | -44.5 | 60.7 |
| GCCTAGGAAACTAGGC ((((((....)))))) | -36.2 | 58.7 |
| GTTTGCGAAAGCAGTAAC ((((((....)))..))) | -12.9 | 30.6 |
| GGTGCCCGAAAGGGAACC (((.(((....))).))) | -35.8 | 65.1 |
| GTTGGCGAAAGCCGAAC ((((((....))).))) | -13.8 | 50.5 |
| GCTTGAGGAAACCCAAGC (((((.(....).))))) | -37 | 46 |
| GGCTGACGAAAGTCGCC (((.(((....)))))) | -28.9 | 59.6 |
| GTGTGAGGAAACTTACGC (.((.((....)).)).) | -17.7 | 33.7 |

— the array DNA melting data of Ke et al. (doi:10.1101/2024.01.08.574731)
